Experimental data taken from ChEMBL document CHEMBL2086292, “Chalcogenopyrylium compounds as modulators of the ATP-binding cassette transporters P-glycoprotein (P-gp/ABCB1) and multidrug resistance protein 1 (MRP1/ABCC1)” (J Med Chem, 2012).
Values joined by “and” are separate entries in the source; they are usually repeats but may differ in a detail not shown here. Equal values may be shown once.

Experiments:
[1] = molecular target: T1, MRP1 (Multidrug resistance-associated protein 1) (Homo sapiens, UniProt P33527); assay: Inhibition of human MRP1 mediated uptake of [3H]E2-17betaG in HEK cell membrane vesicles at 30 uM by liquid scintillation counting relative to control; format: cell membranes, HEK293; details: HEK cell membrane vesicles with human MRP1, probe [3H]E2-17betaG
In short: (§1)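 Inside-out membrane vesicles from HEK cells stably transfected with human MRP1. Vesicle protein (2 μg) incubated in Tris-sucrose buffer pH 7.4 with 400 nM [3H]E2-17βG, 4 mM ATP or AMP and 10 mM MgCl2, 3 min at 37 °C, in duplicate; DMSO ≤1% final. Stopped by ice-cold dilution and rapid filtration, then scintillation counted. ATP-dependent uptake taken as ATP minus AMP values; inhibition reported as percent.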

[2] = molecular target: T1, MRP1 (Multidrug resistance-associated protein 1); assay: Inhibition of human MRP1 mediated uptake of [3H]E2-17betaG in HEK cell membrane vesicles at 5 uM by liquid scintillation counting relative to control; format: cell membranes, HEK293; details: HEK cell membrane vesicles with human MRP1, probe [3H]E2-17betaG
In short: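 Inside-out vesicles from stably transfected HEK-MRP1 cells (2 μg protein) in Tris-sucrose buffer pH 7.4 with [³H]E₂17βG 400 nM, ATP or AMP 4 mM, MgCl₂ 10 mM, 3 min at 37 °C, compound at 5 μM; DMSO ≤1%; stopped by ice-cold dilution, rapid filtration, scintillation counting; ATP-dependent uptake = ATP minus AMP; duplicate wells.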

P-gp (ABCB1) = P-gp (ABCB1) (Homo sapiens, UniProt P08183); assay: (§2) Induction of ATPase activity of human His10-tagged P-gp expressed in BHK cells assessed as inorganic phosphate release after 30 mins relative to control; format: cell-based; details: human His10-tagged P-gp expressed in BHK cells, read-out: FC
In short: (§3)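 Human P-gp with C-terminal His10 tag, stably expressed in BHK cells, purified by Ni-chelate chromatography and mixed 1:1 with 10 mg/mL sheep brain phosphatidylethanolamine in TBS (10 mM Tris/HCl pH 7.4, 150 mM NaCl), then sonicated. Compound titrated, 30 min at 37 °C. Inorganic phosphate released from ATP measured. Vmax expressed as fold over basal activity; KM is the concentration giving half-maximal stimulation.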

[3] = molecular target: T2, ATP-dependent translocase ABCB1 (Homo sapiens, UniProt P08183); assay: Inhibition of VER-stimulated human His10-tagged P-gp ATPase activity expressed in BHK cells after 15 mins; format: cell-based
[4] = molecular target: T2, ATP-dependent translocase ABCB1; assay: as §2; format: cell-based; details: bhk, 0.5 h; in short: as §3
[5] = molecular target: T1, MRP1 (Multidrug resistance-associated protein 1); assay: Inhibition of human MRP1-mediated uptake of [3H]E2-17betaG in HEK cell membrane vesicles at 1 uM by liquid scintillation counting relative to control; format: cell membranes, HEK293; details: HEK cell membrane vesicles with human MRP1, probe [3H]E2-17betaG; in short: as §1
MDCK-II [6] = assay: Inhibition of P-gp expressed in MDCK2-MDR1 cells at 5 uM by calcein AM accumulation assay relative to LSN 335984; format: cell-based
In short: (§4)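 MDCKII cells transfected with wild-type human MDR1, seeded at 40000 cells/well and used on day 4. Washed in DPBS with 10 mM HEPES pH 7.4, then compound in the same buffer 30 min at 37 °C. Replaced with compound plus 0.5 μg/mL calcein AM for a further 20 min. Fluorescence read at Ex 485/Em 530 nm. Signal expressed relative to 5 μM LSN 335984, taken as complete inhibition; vehicle 0.25% DMSO. IC50 from 1:1 serial dilutions by variable-slope sigmoidal fit.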

MDCK-II [7] = assay: Inhibition of P-gp expressed in MDCK2-MDR1 cells at 25 uM by calcein AM accumulation assay relative to LSN 335984; format: cell-based; in short: as §4
[8] = molecular target: T1, MRP1 (Multidrug resistance-associated protein 1); assay: Inhibition of human MRP1-mediated uptake of [3H]E2-17betaG in HEK cell membrane vesicles at 10 uM by liquid scintillation counter; format: cell membranes, HEK293; details: HEK cell membrane vesicles with human MRP1, probe [3H]E2-17betaG; in short: as §1
[9] = Octanol-water partition coefficient, log P of the compound in PBS at pH 7.4 after 1 hr by shake flask method; format: physicochemical
In short: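 Shake-flask method: saturated n-octanol solution shaken with an equal volume of PBS pH 7.4 for 3–5 min, then left to settle 1 h at 23 °C. Concentration in each layer measured spectrophotometrically.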

[10] = Normalized ratio of the compound assessed as ratio of PBA/AB in absence of LSN 335984 to ratio of PBA/AB in presence of LSN 335984 in MDCK2-MDR1 cells at 5 uM after 1 hr; format: ADME, cell-based, Canis lupus familiaris; details: dog, mdck-mdr1, 1 h
In short: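 MDCKII-MDR1 cells seeded at 50000 cells/cm² on Transwell filters, used on day 6. Preincubated 30 min with 4.3 mg/mL BSA in DPBSH, with or without 5 μM LSN 335984. Compound (5 μM) added to the apical or basolateral donor chamber and incubated 1 h at 37 °C with nutation. Donor and receiver samples quantified by LC-MS/MS. AB and BA permeabilities calculated. Normalized ratio is the BA/AB ratio without inhibitor divided by the ratio with inhibitor.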

P-glycoprotein (MDR1) [11] = assay: P-glycoprotein-mediated transport in MDCK2-MDR1 cells assessed as permeability across apical to basolateral side at 5 uM after 1 hr; details: dog, MDCK-MDR1
P-glycoprotein (MDR1) [12] = assay: P-glycoprotein-mediated transport in MDCK2-MDR1 cells assessed as permeability across basolateral to apical side at 5 uM after 1 hr; details: dog, MDCK-MDR1
[13] = Inhibition of P-gp expressed in MDCK2-MDR1 cells by calcein AM accumulation assay; format: cell-based; details: MDCK-II
In short: as §4, with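 “min.” for “min. Fluorescence read at Ex 485/Em 530 nm. Signal expressed relative to 5 μM LSN 335984, taken as complete inhibition; vehicle 0.25% DMSO.”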

[14] = Inhibition of P-gp mediated [3H]VIN efflux in MDCK2-MDR1 cells by scintillation counter; format: cell-based; details: MDCK-II
In short: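 MDCKII-MDR1 monolayers on Transwell filters, used on day 6. Rinsed in DPBSH, then preincubated 30 min at 37 °C with compound ([…]) in BSA/DPBSH. [3H]vinblastine (0.25 μCi/mL) plus compound added basolaterally and fresh compound solution added apically. Apical buffer replaced every 10 min; apical radioactivity counted by scintillation. IC50 fitted.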

Chain of P-gp (ABCB1) (P08183 whole entry): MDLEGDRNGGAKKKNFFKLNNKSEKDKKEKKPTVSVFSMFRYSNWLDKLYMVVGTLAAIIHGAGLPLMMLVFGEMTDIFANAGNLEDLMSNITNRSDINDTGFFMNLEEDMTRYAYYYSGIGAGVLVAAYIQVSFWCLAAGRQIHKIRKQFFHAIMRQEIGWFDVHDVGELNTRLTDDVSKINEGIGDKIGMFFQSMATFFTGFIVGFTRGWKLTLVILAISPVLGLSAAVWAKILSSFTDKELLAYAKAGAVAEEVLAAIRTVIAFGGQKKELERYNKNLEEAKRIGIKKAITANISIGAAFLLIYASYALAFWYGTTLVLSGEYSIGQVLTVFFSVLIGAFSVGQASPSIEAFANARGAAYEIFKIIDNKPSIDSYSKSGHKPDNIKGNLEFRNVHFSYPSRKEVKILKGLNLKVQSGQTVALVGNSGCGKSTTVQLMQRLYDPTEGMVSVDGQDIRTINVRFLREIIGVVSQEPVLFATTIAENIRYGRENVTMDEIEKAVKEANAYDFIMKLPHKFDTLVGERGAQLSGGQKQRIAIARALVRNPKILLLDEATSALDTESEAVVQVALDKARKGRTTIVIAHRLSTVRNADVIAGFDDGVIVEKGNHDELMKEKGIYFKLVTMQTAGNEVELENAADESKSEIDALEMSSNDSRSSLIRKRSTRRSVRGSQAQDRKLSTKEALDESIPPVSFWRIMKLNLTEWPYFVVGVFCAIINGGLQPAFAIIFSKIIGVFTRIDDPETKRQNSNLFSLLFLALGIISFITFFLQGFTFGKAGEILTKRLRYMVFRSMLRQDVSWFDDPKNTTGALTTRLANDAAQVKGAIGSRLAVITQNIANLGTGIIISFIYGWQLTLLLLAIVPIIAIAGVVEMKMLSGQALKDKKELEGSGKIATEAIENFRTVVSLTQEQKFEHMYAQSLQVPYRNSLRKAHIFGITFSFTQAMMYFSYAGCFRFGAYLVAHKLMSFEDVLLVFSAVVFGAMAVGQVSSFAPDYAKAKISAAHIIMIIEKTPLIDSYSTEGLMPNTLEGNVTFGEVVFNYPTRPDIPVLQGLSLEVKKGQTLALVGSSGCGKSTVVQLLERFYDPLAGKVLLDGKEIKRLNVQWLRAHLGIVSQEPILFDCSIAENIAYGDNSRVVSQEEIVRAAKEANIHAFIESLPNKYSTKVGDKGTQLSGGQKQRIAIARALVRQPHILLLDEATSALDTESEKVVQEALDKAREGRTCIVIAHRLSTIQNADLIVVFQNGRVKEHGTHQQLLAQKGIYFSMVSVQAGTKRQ
T1 sequence (P33527 whole entry): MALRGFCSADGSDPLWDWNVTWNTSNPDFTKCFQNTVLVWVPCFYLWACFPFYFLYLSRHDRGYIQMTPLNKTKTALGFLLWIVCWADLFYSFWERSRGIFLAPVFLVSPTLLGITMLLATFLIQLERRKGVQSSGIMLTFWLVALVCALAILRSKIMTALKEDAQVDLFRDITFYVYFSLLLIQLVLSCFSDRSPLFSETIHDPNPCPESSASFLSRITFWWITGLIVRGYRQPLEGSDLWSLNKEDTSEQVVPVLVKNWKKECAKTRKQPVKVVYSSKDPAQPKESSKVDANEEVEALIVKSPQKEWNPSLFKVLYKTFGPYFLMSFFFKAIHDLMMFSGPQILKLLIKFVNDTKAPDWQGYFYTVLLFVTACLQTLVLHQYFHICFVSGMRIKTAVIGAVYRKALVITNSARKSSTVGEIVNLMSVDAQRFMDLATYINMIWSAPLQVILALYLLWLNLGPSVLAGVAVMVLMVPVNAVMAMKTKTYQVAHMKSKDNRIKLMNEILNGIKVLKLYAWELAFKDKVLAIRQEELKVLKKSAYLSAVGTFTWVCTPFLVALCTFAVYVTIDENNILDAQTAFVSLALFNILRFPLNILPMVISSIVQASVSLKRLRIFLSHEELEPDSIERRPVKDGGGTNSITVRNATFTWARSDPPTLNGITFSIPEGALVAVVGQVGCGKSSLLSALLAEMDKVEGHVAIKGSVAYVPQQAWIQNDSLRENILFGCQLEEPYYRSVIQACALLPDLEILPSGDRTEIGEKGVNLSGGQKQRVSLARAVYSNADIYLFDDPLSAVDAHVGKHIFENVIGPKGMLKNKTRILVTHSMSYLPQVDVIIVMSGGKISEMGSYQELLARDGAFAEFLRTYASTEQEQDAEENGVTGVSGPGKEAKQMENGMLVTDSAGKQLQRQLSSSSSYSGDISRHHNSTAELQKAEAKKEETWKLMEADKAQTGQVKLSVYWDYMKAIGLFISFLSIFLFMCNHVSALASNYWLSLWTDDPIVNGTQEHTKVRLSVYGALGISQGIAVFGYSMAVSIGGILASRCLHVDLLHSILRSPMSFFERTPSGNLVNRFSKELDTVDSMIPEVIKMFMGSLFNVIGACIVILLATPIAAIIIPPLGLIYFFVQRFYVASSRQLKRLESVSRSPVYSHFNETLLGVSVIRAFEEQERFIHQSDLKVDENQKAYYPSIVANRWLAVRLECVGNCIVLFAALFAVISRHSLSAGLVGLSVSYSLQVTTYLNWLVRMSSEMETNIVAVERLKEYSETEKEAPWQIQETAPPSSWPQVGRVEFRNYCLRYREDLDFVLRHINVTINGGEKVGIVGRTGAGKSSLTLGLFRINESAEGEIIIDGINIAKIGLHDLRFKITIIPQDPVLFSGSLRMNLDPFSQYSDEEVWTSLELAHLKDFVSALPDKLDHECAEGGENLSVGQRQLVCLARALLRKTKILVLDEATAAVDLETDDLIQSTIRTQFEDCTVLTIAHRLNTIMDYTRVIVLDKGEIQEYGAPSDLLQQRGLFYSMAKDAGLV
T2 sequence (P08183 whole entry): as the sequence (P08183 whole entry) above

## Cc1cc(C(C)(C)C)[o+]c(C(C)(C)C)c1
[1]
  inhibition at 30 µM: 0%

## CC(C)(C)c1cc(-c2ccc(C(=O)O)s2)cc(C(C)(C)C)[te+]1
[2]
  inhibition at 5 µM: 24%
P-gp (ABCB1)
  fold induction at 0.5 h: < 1.4
[3]
  IC50: 162 µM

## CN(C)c1ccc(-c2cc(-c3ccc(N(C)C)cc3)[te+]c(C(C)(C)C)c2)cc1
[1]
  inhibition at 30 µM: 96%
P-gp (ABCB1)
  fold induction at 0.5 h: 8.4

## CN(C)c1ccc(-c2cc(-c3ccc(N(C)C)cc3)[se+]c(C(C)(C)C)c2)cc1
[1]
  inhibition at 30 µM: 96%
P-gp (ABCB1)
  fold induction at 0.5 h: 10.1

## CC(C)(C)c1cc(-c2ccc(C(=S)N3CCCCC3)s2)cc(C(C)(C)C)[s+]1.F[P-](F)(F)(F)(F)F
[1]
  inhibition at 30 µM: 71%
[4]
  fold change (FC): 4.4

## Nc1ccc(-c2cc(-c3ccc(N4CCOCC4)cc3)cc(-c3ccc(N)cc3)[te+]2)cc1
[5]
  inhibition at 1 µM: 8%

## CCN(CC)C(=O)c1ccccc1-c1cc(C(C)(C)C)[s+]c(C(C)(C)C)c1
[1]
  inhibition at 30 µM: 34%
P-gp (ABCB1)
  fold induction at 0.5 h: 7.9
MDCK-II [6]
  inhibition: 0%
MDCK-II [7]
  inhibition: 0%

## CC(C)(C)c1cc(-c2ccc(C(=S)N3CCCCC3)s2)cc(C(C)(C)C)[te+]1
[2]
  inhibition at 5 µM: 50%
P-gp (ABCB1)
  fold induction at 0.5 h: 7.4

## CN(C)c1ccc(-c2cc(-c3ccc(C(=O)O)s3)cc(C(C)(C)C)[s+]2)cc1
[1]
  inhibition at 30 µM: 96%
P-gp (ABCB1)
  fold induction at 0.5 h: 13

## CC(C)(C)c1cc(-c2ccc(C(=S)N3CCCCC3)s2)cc(C(C)(C)C)[s+]1
MDCK-II [6]
  inhibition: 3.6%
MDCK-II [7]
  inhibition: 27% and < 7%

## CC(C)(C)c1cc(-c2ccc(C(=S)N3CCCCC3)s2)cc(C(C)(C)C)[s+]1.[Cl-]
[5]
  inhibition at 1 µM: 0%
P-gp (ABCB1)
  fold induction at 0.5 h: 3.7
[8]
  inhibition at 10 µM: 32%
[9]
  logD at 1 h: 0.7
[10]
  Ratio: 15
P-glycoprotein (MDR1) [11]
  Papp A-B at 1 h, 5 µM: 0.18 ×10⁻⁶ cm/s
P-glycoprotein (MDR1) [12]
  Papp B-A at 1 h, 5 µM: 30 ×10⁻⁶ cm/s

## Nc1ccc(-c2cc(-c3ccc(N4CCOCC4)cc3)cc(-c3ccccc3)[te+]2)cc1
[1]
  inhibition at 30 µM: 96%
P-gp (ABCB1)
  fold induction at 0.5 h: 4.5

## CN(C)c1ccc(-c2cc(-c3ccc(C(=O)N4CCCCC4)s3)cc(C(C)(C)C)[s+]2)cc1.F[P-](F)(F)(F)(F)F
[5]
  inhibition at 1 µM: 0%
P-gp (ABCB1)
  fold induction at 0.5 h: 6.6
[8]
  inhibition at 10 µM: 59%
[9]
  logD at 1 h: 1.4
[13]
  IC50: 18 µM
[10]
  Ratio: 4
P-glycoprotein (MDR1) [11]
  Papp A-B at 1 h, 5 µM: 0.56 ×10⁻⁶ cm/s
P-glycoprotein (MDR1) [12]
  Papp B-A at 1 h, 5 µM: 2.2 ×10⁻⁶ cm/s

## CC(C)(C)c1cc(-c2ccc(C(=O)O)s2)cc(C(C)(C)C)[s+]1
[5]
  inhibition at 1 µM: 8%
P-gp (ABCB1)
  fold induction at 0.5 h: 3.5
MDCK-II [6]
  inhibition: 0%
MDCK-II [7]
  inhibition: 0%

## CN(C)c1ccc(-c2cc(-c3ccc(C(=O)N4CCCCC4)s3)cc(-c3ccc(N(C)C)cc3)[s+]2)cc1.F[P-](F)(F)(F)(F)F
[5]
  inhibition at 1 µM: 18%
P-gp (ABCB1)
  fold induction at 0.5 h: 6
[8]
  inhibition at 10 µM: 78%
[9]
  logD at 1 h: 2.1
[13]
  IC50: 24 µM
[14]
  IC50: 5.9 µM
[10]
  Ratio: 79
P-glycoprotein (MDR1) [11]
  Papp A-B at 1 h, 5 µM: 0.17 ×10⁻⁶ cm/s
P-glycoprotein (MDR1) [12]
  Papp B-A at 1 h, 5 µM: 62 ×10⁻⁶ cm/s

## CN(C)c1ccc(-c2cc(-c3ccc(C(=S)N4CCCCC4)s3)cc(-c3ccc(N(C)C)cc3)[s+]2)cc1.[Cl-]
[5]
  inhibition at 1 µM: 25%
P-gp (ABCB1)
  fold induction at 0.5 h: 5.7
[8]
  inhibition at 10 µM: 81%
[9]
  logD at 1 h: 1.6
[13]
  IC50: 34 µM
[14]
  IC50: 6.6 µM
[10]
  Ratio: 8
P-glycoprotein (MDR1) [11]
  Papp A-B at 1 h, 5 µM: 0.11 ×10⁻⁶ cm/s
P-glycoprotein (MDR1) [12]
  Papp B-A at 1 h, 5 µM: 1.6 ×10⁻⁶ cm/s

## Cc1cc(-c2ccc(N(C)C)cc2)cc(-c2ccc(N(C)C)cc2)[se+]1
[5]
  inhibition at 1 µM: 15%
P-gp (ABCB1)
  fold induction at 0.5 h: 1.4
